Data: ChEMBL document CHEMBL1629633, “Prevalence of sulfonamide resistance genes in bacterial isolates from manured agricultural soils and pig slurry in the United Kingdom” (2009)

How the values were obtained:
[1] = test system: Acinetobacter lwoffii; assay: Antimicrobial activity against Acinetobacter lwoffii isolate C2 harboring sul1 to sul3 genes assessed as antibiotic resistance breakpoint by agar dilution method; type: functional
How it was run: (§1)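 Agar dilution on Iso-Sensitest agar for MICs and resistance breakpoints. Each isolate's inoculum (100 μl) was adjusted to OD600 0.4. Isolates came from soil cores of a field given pig slurry, or from the pig slurry itself. They were picked from nonselective or antibiotic plates incubated aerobically at 28°C, purified by restreaking, checked for sul genes by PCR and identified by 16S rRNA sequencing.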

[2] = test system: Acinetobacter lwoffii; assay: Antimicrobial activity against Acinetobacter lwoffii isolate C15 harboring sul1 to sul3 genes assessed as antibiotic resistance breakpoint by agar dilution method; type: functional; how it was run: as §1
[3] = test system: Acinetobacter lwoffii; assay: Antimicrobial activity against Acinetobacter lwoffii isolate C141 harboring sul1 to sul3 genes assessed as antibiotic resistance breakpoint by agar dilution method; type: functional; how it was run: as §1
[4] = test system: Acinetobacter lwoffii; assay: Antimicrobial activity against Acinetobacter lwoffii isolate PGS47 harboring sul1 to sul3 genes assessed as antibiotic resistance breakpoint by agar dilution method; type: functional; how it was run: as §1
[5] = Antimicrobial activity against Psychrobacter ikaite isolate C713 harboring sul1 to sul3 genes assessed as antibiotic resistance breakpoint by agar dilution method; type: functional
How it was run: (§2)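 Isolates were recovered from manured clay soil or pig slurry on Iso-Sensitest agar at 28°C. sul genes were detected by PCR, and identity was assigned by ~800 bp 16S rRNA sequencing. MICs and resistance breakpoints were found by agar dilution on Iso-Sensitest agar, with each inoculum (100 μl) adjusted to OD600 0.4.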

[6] = test system: Bacillus psychrodurans; assay: Antimicrobial activity against Bacillus psychrodurans isolate C328 harboring sul1 to sul3 genes assessed as antibiotic resistance breakpoint by agar dilution method; type: functional, Psychrobacillus psychrodurans; how it was run: as §1
[7] = test system: Shigella flexneri; assay: Antimicrobial activity against Shigella flexneri isolate C506 harboring sul1 to sul3 genes assessed as antibiotic resistance breakpoint by agar dilution method; type: functional; how it was run: as §2
[8] = test system: Acinetobacter calcoaceticus; assay: Antimicrobial activity against Acinetobacter calcoaceticus isolate C35 harboring sul1 to sul3 genes assessed as antibiotic resistance breakpoint by agar dilution method; type: functional; how it was run: as §1
[9] = Antimicrobial activity against Psychrobacter ikaite isolate C20 harboring sul1 to sul3 genes assessed as antibiotic resistance breakpoint by agar dilution method; type: functional; how it was run: as §1
[10] = test system: Arthrobacter arilaitensis; assay: Antimicrobial activity against Arthrobacter arilaitensis isolate C361 harboring sul1 to sul3 genes assessed as antibiotic resistance breakpoint by agar dilution method; type: functional, Glutamicibacter arilaitensis; how it was run: as §1
[11] = test system: Aerococcus viridans; assay: Antimicrobial activity against Aerococcus viridans isolate PGS22 harboring sul1 to sul3 genes assessed as antibiotic resistance breakpoint by agar dilution method; type: functional; how it was run: as §1
[12] = Antimicrobial activity against Acinetobacter sp. N2 isolate C439 harboring sul1 to sul3 genes assessed as antibiotic resistance breakpoint by agar dilution method; type: functional; how it was run: as §1
[13] = test system: Acinetobacter baumannii; assay: Antimicrobial activity against Acinetobacter baumannii isolate C442 harboring sul1 to sul3 genes assessed as antibiotic resistance breakpoint by agar dilution method; type: functional; how it was run: as §1
[14] = test system: Lysinibacillus sphaericus; assay: Antimicrobial activity against Bacillus sphaericus isolate C237 harboring sul1 to sul3 genes assessed as antibiotic resistance breakpoint by agar dilution method; type: functional; how it was run: as §1
[15] = test system: Pseudomonas putida; assay: Antimicrobial activity against Pseudomonas putida isolate C231 harboring sul1 to sul3 genes assessed as antibiotic resistance breakpoint by agar dilution method; type: functional; how it was run: as §1
[16] = test system: Psychrobacter frigidicola; assay: Antimicrobial activity against Psychrobacter frigidicola isolate C712 harboring sul1 to sul3 genes assessed as antibiotic resistance breakpoint by agar dilution method; type: functional; how it was run: as §1
[17] = test system: Acinetobacter rhizosphaerae; assay: Antimicrobial activity against Acinetobacter rhizosphaerae isolate C44 harboring sul1 to sul3 genes assessed as antibiotic resistance breakpoint by agar dilution method; type: functional; how it was run: as §1
[18] = Antimicrobial activity against Psychrobacter sp. DY9-2 isolate C711 harboring sul1 to sul3 genes assessed as antibiotic resistance breakpoint by agar dilution method; type: functional; how it was run: as §2
[19] = test system: Acinetobacter calcoaceticus; assay: Antimicrobial activity against Acinetobacter calcoaceticus isolate C36 harboring sul1 to sul3 genes assessed as antibiotic resistance breakpoint by agar dilution method; type: functional; how it was run: as §1
[20] = test system: Acinetobacter lwoffii; assay: Antimicrobial activity against Acinetobacter lwoffii isolate C37 harboring sul1 to sul3 genes assessed as antibiotic resistance breakpoint by agar dilution method; type: functional; how it was run: as §1
[21] = Antimicrobial activity against Acinetobacter sp. An9 isolate PGS49 harboring sul1 to sul3 genes assessed as antibiotic resistance breakpoint by agar dilution method; type: functional; how it was run: as §1
[22] = test system: Pseudomonas lini; assay: Antimicrobial activity against Pseudomonas lini isolate C701 harboring sul1 to sul3 genes assessed as antibiotic resistance breakpoint by agar dilution method; type: functional; how it was run: as §1
[23] = test system: Providencia stuartii; assay: Antimicrobial activity against Providencia stuartii isolate C167 harboring sul1 to sul3 genes assessed as antibiotic resistance breakpoint by agar dilution method; type: functional; how it was run: as §1
[24] = test system: Enterococcus hirae; assay: Antimicrobial activity against Enterococcus hirae isolate PGS48 harboring sul1 to sul3 genes assessed as antibiotic resistance breakpoint by agar dilution method; type: functional; how it was run: as §1
[25] = test system: Stenotrophomonas maltophilia; assay: Antimicrobial activity against Stenotrophomonas maltophilia isolate C422 harboring sul1 to sul3 genes assessed as antibiotic resistance breakpoint by agar dilution method; type: functional; how it was run: as §2
[26] = test system: Enterococcus sulfureus; assay: Antimicrobial activity against Enterococcus sulfureus isolate PGS61 harboring sul1 to sul3 genes assessed as antibiotic resistance breakpoint by agar dilution method; type: functional; how it was run: as §1
[27] = test system: Pseudomonas fluorescens; assay: Antimicrobial activity against Pseudomonas fluorescens isolate C131 harboring sul1 to sul3 genes assessed as antibiotic resistance breakpoint by agar dilution method; type: functional; how it was run: as §1
[28] = test system: Pseudomonas borealis; assay: Antimicrobial activity against Pseudomonas borealis isolate C5 harboring sul1 to sul3 genes assessed as antibiotic resistance breakpoint by agar dilution method; type: functional; how it was run: as §1
[29] = Antimicrobial activity against Psychrobacter ikaite isolate C410 harboring sul1 to sul3 genes assessed as antibiotic resistance breakpoint by agar dilution method; type: functional; how it was run: as §2
[30] = test system: Aerococcus viridans; assay: Antimicrobial activity against Aerococcus viridans isolate PGS21 harboring sul1 to sul3 genes assessed as antibiotic resistance breakpoint by agar dilution method; type: functional; how it was run: as §1

| SMILES | Activity [1] | Activity [2] | Activity [3] | Activity [5] | Activity [6] | Activity [7] | Activity [8] | Activity [9] | Activity [10] | Activity [11] | Activity [12] | Activity [13] | Activity [14] | Activity [15] | Activity [16] | Activity [17] | Activity [18] | Activity [19] | Activity [20] | Activity [22] | also measured |
| --- | --- | --- | --- | --- | --- | --- | --- | --- | --- | --- | --- | --- | --- | --- | --- | --- | --- | --- | --- | --- | --- |
| CCn1cc(C(=O)O)c(=O)c2ccc(C)nc21 [NALIDIXIC ACID] | 16 µg/mL | 16 µg/mL | 16 µg/mL | 16 µg/mL | 16 µg/mL | 16 µg/mL | 16 µg/mL | 16 µg/mL | 16 µg/mL | 16 µg/mL | 16 µg/mL | 16 µg/mL | 16 µg/mL | 16 µg/mL | 16 µg/mL | 16 µg/mL | 16 µg/mL | 16 µg/mL | 16 µg/mL | 16 µg/mL | Activity [4]: 16 µg/mL; Activity [21]: 16 µg/mL |
| CN[C@@H]1[C@H](O[C@H]2[C@H](O[C@H]3[C@H](O)[C@@H](O)[C@H](N=C(N)N)[C@@H](O)[C@@H]3N=C(N)N)O[C@@H](C)[C@]2(O)C=O)O[C@@H](CO)[C@H](O)[C@H]1O [STREPTOMYCIN] | 16 µg/mL | 16 µg/mL | 16 µg/mL | 16 µg/mL | 16 µg/mL | 16 µg/mL | 16 µg/mL | 16 µg/mL | 16 µg/mL | 16 µg/mL | 16 µg/mL | – | 16 µg/mL | – | 16 µg/mL | 16 µg/mL | 16 µg/mL | 16 µg/mL | 16 µg/mL | 16 µg/mL | Activity [23]: 16 µg/mL; Activity [24]: 16 µg/mL; Activity [4]: 16 µg/mL; Activity [25]: 16 µg/mL; Activity [21]: 16 µg/mL; Activity [26]: 16 µg/mL |
| CN(C)[C@@H]1C(O)=C(C(N)=O)C(=O)[C@@]2(O)C(O)=C3C(=O)c4c(O)cccc4[C@@](C)(O)[C@H]3C[C@@H]12 [TETRACYCLINE] | 8 µg/mL | 8 µg/mL | 8 µg/mL | 8 µg/mL | 8 µg/mL | 8 µg/mL | 8 µg/mL | 8 µg/mL | 8 µg/mL | 8 µg/mL | 8 µg/mL | 8 µg/mL | – | 8 µg/mL | 8 µg/mL | 8 µg/mL | 8 µg/mL | 8 µg/mL | 8 µg/mL | – | Activity [23]: 8 µg/mL; Activity [24]: 8 µg/mL; Activity [27]: 8 µg/mL; Activity [28]: 8 µg/mL; Activity [29]: 8 µg/mL; Activity [30]: 8 µg/mL; Activity [26]: 8 µg/mL |
| COc1cc(Cc2cnc(N)nc2N)cc(OC)c1OC [TRIMETHOPRIM] | 16 µg/mL | 16 µg/mL | 16 µg/mL | 16 µg/mL | – | 16 µg/mL | 16 µg/mL | 16 µg/mL | – | – | 16 µg/mL | – | 16 µg/mL | – | 16 µg/mL | 16 µg/mL | 16 µg/mL | 16 µg/mL | 16 µg/mL | 16 µg/mL | – |
| NC[C@H]1O[C@H](O[C@H]2[C@H](O)[C@@H](O[C@H]3O[C@H](CO)[C@@H](O)[C@H](N)[C@H]3O)[C@H](N)C[C@@H]2N)[C@H](O)[C@@H](O)[C@@H]1O [KANAMYCIN] | – | – | 16 µg/mL | – | 16 µg/mL | 16 µg/mL | – | – | – | – | – | – | – | – | – | – | – | – | – | – | – |
| NC[C@@H]1O[C@H](O[C@H]2[C@@H](O)[C@H](O[C@@H]3[C@@H](O)[C@H](N)C[C@H](N)[C@H]3O[C@H]3O[C@H](CN)[C@@H](O)[C@H](O)[C@H]3N)O[C@@H]2CO)[C@H](N)[C@@H](O)[C@@H]1O [FRAMYCETIN] | – | 8 µg/mL | 8 µg/mL | – | 8 µg/mL | 8 µg/mL | – | – | 8 µg/mL | 8 µg/mL | – | – | – | 8 µg/mL | – | 8 µg/mL | – | – | – | – | – |
| O=C(N[C@H](CO)[C@H](O)c1ccc([N+](=O)[O-])cc1)C(Cl)Cl [CHLORAMPHENICOL] | 16 µg/mL | 16 µg/mL | 16 µg/mL | 16 µg/mL | 16 µg/mL | 16 µg/mL | 16 µg/mL | 16 µg/mL | 16 µg/mL | 16 µg/mL | – | 16 µg/mL | – | 16 µg/mL | – | 16 µg/mL | – | 16 µg/mL | 16 µg/mL | – | Activity [28]: 16 µg/mL; Activity [30]: 16 µg/mL |
| CC1(C)S[C@@H]2[C@H](NC(=O)[C@H](N)c3ccccc3)C(=O)N2[C@H]1C(=O)O [AMPICILLIN] | – | – | 16 µg/mL | – | – | 16 µg/mL | – | – | – | – | – | – | – | 16 µg/mL | – | – | – | – | – | 16 µg/mL | – |
